# From PubChem BioAssay
# An excerpt weighted towards active compounds, which were near 2.2% of everything screened.
# PfGluPho inh = PfG6PD (Plasmodium falciparum) enzyme inhibition. 350,000 compounds, 0.78% hits. inhibition, % at 20 µM. PfGluPho enzyme, NADPH resazurin-diaphorase fluorescence. AID 504690;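 active = inhibition reaching at least a set limit at 20 µM in the primary screen, cut at about 59% in these data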;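 note: 0% = DMSO wells with substrate and 100% = DMSO wells lacking glucose-6-phosphate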
# Exocytosis inh = blocks lytic granule exocytosis; TALL-104 LAMP-1 surface exposure, flow cytometry; cells stimulated with thapsigargin and PMA; inhibition, % at 10 µM; 360,000 compounds, 0.66% hits;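 active = inhibition above about 55%, limit read from the data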
# HKDC1 inhibitor = inhibitors of human hexokinase HKDC1 | inhibition, % at 20 µM | recombinant HKDC1, G6PDH/diaphorase resazurin coupled fluorescence | Q2TB90 | AID 493160 | 340,000 compounds, 0.16% hits;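 active = inhibition above about 35% when tested at 20 µM, limit read from the data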;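 note: plate controls were DMSO wells with enzyme for no effect and DMSO wells lacking enzyme for full effect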
# Target sequence (Q2TB90 whole entry, looked up): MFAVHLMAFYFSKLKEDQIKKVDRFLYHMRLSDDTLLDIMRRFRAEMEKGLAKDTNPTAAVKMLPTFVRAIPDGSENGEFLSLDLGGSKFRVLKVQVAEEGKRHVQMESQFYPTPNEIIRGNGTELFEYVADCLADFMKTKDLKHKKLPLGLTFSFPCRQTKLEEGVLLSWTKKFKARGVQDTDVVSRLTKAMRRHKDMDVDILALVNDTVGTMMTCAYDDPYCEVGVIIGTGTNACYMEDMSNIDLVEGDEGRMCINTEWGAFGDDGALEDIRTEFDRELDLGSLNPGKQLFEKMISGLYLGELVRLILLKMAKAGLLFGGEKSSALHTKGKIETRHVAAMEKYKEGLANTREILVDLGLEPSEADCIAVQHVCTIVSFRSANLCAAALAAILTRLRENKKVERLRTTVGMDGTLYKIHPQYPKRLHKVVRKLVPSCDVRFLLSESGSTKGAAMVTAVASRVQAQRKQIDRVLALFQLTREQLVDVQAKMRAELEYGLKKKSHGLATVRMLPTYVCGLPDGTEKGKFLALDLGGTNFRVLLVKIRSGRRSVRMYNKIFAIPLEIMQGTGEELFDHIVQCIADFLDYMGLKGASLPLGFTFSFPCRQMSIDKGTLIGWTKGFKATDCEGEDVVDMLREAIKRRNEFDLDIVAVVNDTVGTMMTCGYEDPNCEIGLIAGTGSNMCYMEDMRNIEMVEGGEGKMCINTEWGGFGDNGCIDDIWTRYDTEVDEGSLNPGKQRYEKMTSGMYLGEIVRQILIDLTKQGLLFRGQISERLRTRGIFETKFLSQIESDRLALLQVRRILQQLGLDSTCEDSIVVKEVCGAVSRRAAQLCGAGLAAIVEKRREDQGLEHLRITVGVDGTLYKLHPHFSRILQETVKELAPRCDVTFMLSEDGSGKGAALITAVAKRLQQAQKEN
#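 Test system: HK5 enzyme. Quantity: 5 µg/mL HK5 final. Reagent: glucose and ATP substrates. Schedule: 90 min reaction incubation at room temperature, dark. Technique: resazurin-to-resorufin fluorescence via G6PDH and diaphorase coupling, 525/613 nm. Control set: DMSO wells with and without enzyme mix.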
# ABHD5 PLIN5 PPI = inhibitors of human ABHD5-perilipin-5 interaction | AID 602281 | Split G. princeps luciferase complementation, luminescence, 4 h | Q00G26+Q8WTS1 | 360,000 compounds, 0.78% hits | inhibition, % at 4 µM;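 active = inhibition above the mean inhibition across every tested compound plus 3 SD, cut at about 22% in these data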;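 note: 0% = DMSO only wells and the 100% control is not disclosed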
# HKDC1 act conf2 = HKDC1 (human) activation, single-dose confirmed; shares compounds with HKDC1 inhibitor; recombinant HKDC1, G6PDH/diaphorase resazurin fluorescence; active compounds read low; inhibition, % at 20 µM; 740 compounds, 14% hits;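 active = inhibition at or below a set negative limit, negative inhibition meaning the enzyme was activated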
# * hit, by the source's call; nt = no result shown.
SMILES,PfGluPho inh,Exocytosis inh,HKDC1 inhibitor,ABHD5 PLIN5 PPI,HKDC1 act conf2
Oc1cc(CNC2CCCCC2)c(O)cc1CNC1CCCCC1,81*,-13,34,1,32
O=C(NCC1COc2ccccc2O1)c1ccc(Cl)c(S(=O)(=O)N2CCCC2)c1 (configuration not stated),-10,-1,4,-2,nt
Cc1ccc(S(=O)(=O)Nc2ccc(O)c3ccccc23)c(C)c1,40,16,52*,-6,25
Cn1nc(C2CC2)cc1NC(=O)C1(C)CCN1C(=O)CCc1ccccc1 (configuration not stated),nt,-1,nt,-4,nt
COc1ccc(OC)c(NC(=O)Nc2nnc(COCCO)s2)c1,nt,-5,nt,-1,nt
CC(=NNC(=S)N1CCN(C2CCCCCC2)CC1)c1ccccn1,42,16,-42,-21,-40*
N=C1/C(=C\c2coc3ccccc3c2=O)C(=O)N=C2SC(c3ccncc3)=NN12,8,2,45*,16,32
COc1cc(C=C2C(=O)OC(C)(C)OC2=O)ccc1OCC(=O)Nc1ccccc1,-9,15,-8,-4,nt
CCOC(=O)C1=C(C)N=c2s/c(=C\c3ccncc3)c(=O)n2C1c1ccc2c(c1)OCO2 (configuration not stated),13,17,2,-13,nt
CN(Cc1ccccc1)C(=O)COC(=O)CCC(=O)c1ccc(F)cc1,9,4,-4,7,nt
CS(=O)(=O)c1ccc(C(=O)OCC(=O)NC(=O)Cc2ccccc2)cc1,0,-3,35,2,-19
O=C(CSc1cn(CCNC(=O)c2c(F)cccc2F)c2ccccc12)NCC1CCCO1 (configuration not stated),10,0,-8,14,nt
N#CNc1nc(O)cc(=O)[nH]1,11,4,2,4,nt
CCc1nn2c(=O)cc(COC(=O)c3cc(Cl)c(OC)c(OC)c3)nc2s1,11,4,-3,-5,nt
O=C1C(C2=C(O)c3ccccc3C2=O)=Nc2ccccc21,17,11,-242,-22,-162*
COc1ccc(C(=O)Nc2ccccc2C(=O)N2CCCCC2C)cc1 (configuration not stated),-6,-3,-4,3,nt
O=C(NCC1CCCO1)c1cccc(S(=O)(=O)Nc2ccc(F)cc2)c1 (configuration not stated),11,3,-1,1,nt
Cc1cccc(NC(=O)COC(=O)CCc2c[nH]c3ccccc23)c1,4,-1,-4,3,nt
COc1ccc(-n2cccc2/C=C2\C(=N)N3N=C(c4ccco4)SC3=NC2=O)cc1,-13,-1,35*,2,-9
CC(=O)Oc1cc(C(=O)OCC(=O)NC23CC4CC(CC(C4)C2)C3)cc(OC(C)=O)c1OC(C)=O,1,7,-1,-6,nt
COc1ccccc1N1CCN(C(=O)C2CCN(S(=O)(=O)c3ccccc3F)CC2)CC1,5,-2,-1,2,nt
Cc1sc2ncnc(Nc3ccc(N4CCOCC4)cc3)c2c1-c1ccccc1,2,-3,9,-6,nt
COc1ccc2c(c1)c(=O)oc1c(C)c(OCc3cc(C(=O)O)oc3C)ccc12,-17,6,79*,5,11
Cc1ccc(Sc2c(C)[nH]n(C(C)(C)C)c2=O)cc1,-3,2,-6,-6,nt
O=S(=O)(CCSc1nc2ccccc2s1)c1nc2ccccc2s1,27,15,39*,9,0
SMILES,PfGluPho inh,Exocytosis inh,HKDC1 inhibitor,ABHD5 PLIN5 PPI,HKDC1 act conf2
CC1(NC(=S)Nc2ccc3ccccc3c2)CCS(=O)(=O)C1 (configuration not stated),7,14,4,2,nt
Cc1ccc(C)c(S(=O)(=O)Nc2ccc(O)c3ccccc23)c1,35,23,48*,-15,25
Nc1nnc(SCC(=O)NNC(=O)c2ccccc2F)s1,-15,-1,-3,-9,nt
Cc1ccc(/C=C/C(=O)Nc2nc3ccccc3[nH]2)cc1,0,3,13,3,nt
O=C(CCl)N1CCN2C(=O)c3ccccc3C12c1ccc(Cl)cc1 (configuration not stated),17,-3,32,16,8
Cc1cc2cc(CCNC(=O)c3ccc(S(=O)(=O)N4CCOCC4)cc3)c(=O)[nH]c2cc1C,32,-3,41*,-2,45
Cc1ccc(NC2c3ncccc3C(=O)N2c2ccccc2C)cc1C (configuration not stated),29,4,56*,-2,36
CCCc1nc2oc3c(NCCOCCO)ncnc3c2c2c1COC(C)(C)C2,44,-5,39*,4,42
